Bioassay records: PubChem, SRMLSC
Shown is part of a subset that was picked to be rich in hits.
HCT116 bCat-KO – beta-catenin-lacking colon tumor cell growth suppression; HCT116 beta-catenin knockout viability, CellTiter-Glo, 60 h; hits give low values; viability, % at 10 µM; actives 1.5% (n = 140,000); AID 818;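 active = viability at or under a set limit, the compound median less 4 SD, cut at about 6% in these data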
HCT116 PTEN-null – suppresses growth of cells with PTEN deletion; HCT116 PTEN-null viability, CellTiter-Glo, 60 h; hits give low values; viability, % at 10 µM; actives 1.2% (n = 140,000);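 active = viability at or below a set limit, 4 SD under the median of all tested compounds, cut at about 3.7% in these data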;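 note: PTEN knockout HCT116 line with beta catenin targeted HCT116 as companion control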
Fibroblast inh – blocks proliferation of human lung fibroblasts. LL 47 human lung fibroblast viability, ATP luminescence; hits give low values. viability, % at 10 µM. actives 1.1% (n = 85,000);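 active = viability at or below 50% in the single dose screen; inactive = viability above 50%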;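 note: compound exposure lasted 72 h before the ATP readout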
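Test system: LL 47 human lung fibroblasts / Quantity: 1,150 cells in each well / Medium: IMEM growth medium with 15% fetal bovine serum / Incubation: 72 h compound exposure at 37 °C after overnight plating / Detection: CellTiter-Glo luminescence measuring cellular ATP / Read-out: % viability versus median cells-only luminescence / Benchmarks: cell-only wells, no compound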
HUVEC prolif 384 – human endothelial cell proliferation inhibition; actives 1.1% (n = 86,000); viability, % at 10 µM (by protocol); AID 648; HUVEC proliferation, CellTiter-Glo luminescence, 72 h; hits give low values;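 active = viability at or below 30%; inactive = viability above 30%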
H69AR inhibit – growth inhibitors of human H69AR lung tumor cells. H69AR lung tumor viability, ATP luminescence, 72 h; hits give low values. viability, % at 10 µM. actives 6% (n = 85,000). AID 598;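 active = viability at or below 40%; inactive = viability above 40%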;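 note: multidrug resistant small cell line overexpressing MRP-1 efflux transporter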
Of the large screens only hits and unclear results are named; the others gave an inactive call.

Cc1ccccc1Cc1c(C)nc2c(C(=O)NCc3ccc4c(c3)OCO4)cnn2c1C	H69AR inhibit 29
O=C(COC(=O)c1cc(-c2cccs2)nc2ccccc12)NCc1ccco1	none
CCOC(=O)COc1ccc(S(=O)(=O)Nc2cccc(SC)c2)cc1	Fibroblast inh 47, HUVEC prolif 384 14
C/C(CC1CC(COCCC(C)C)OC1=O)=N\NC(N)=S (stereo not drawn)	none (no result: Fibroblast inh, HUVEC prolif 384, H69AR inhibit)
COc1ccc(-n2ncc3c(SCC(=O)N4CCN(c5ccccc5OC)CC4)ncnc32)cc1	H69AR inhibit 23
Cn1c(=O)n(Cc2ccccc2F)c(=O)c2c1nc1n2CCCN1CCc1ccccc1	none (no result: H69AR inhibit)
COc1ccccc1-n1c(CNC(=O)c2ccco2)nnc1SCC(=O)Nc1nccs1	H69AR inhibit 33.4
CC(C)c1ccccc1NC(=O)C1CN(S(=O)(=O)c2ccccc2)CCN1S(=O)(=O)c1ccccc1 (stereo not drawn)	none (no result: Fibroblast inh, HUVEC prolif 384, H69AR inhibit)
C[C@]12CCC(=O)C=C1CC[C@@H]1[C@@H]2CC[C@@]2(C)[C@H]1CC[C@]2(O)C(=O)CO	none
O=S(=O)(c1ccc(N2CCN(CCO)CC2)nc1)N1CCCCC1	none
Cc1cc(C(=O)N/N=C/c2cc(Br)ccc2OC(=O)c2ccc(Br)cc2)n[nH]1	none (no result: Fibroblast inh, HUVEC prolif 384, H69AR inhibit)
Nc1ccc2nc(-c3ccccc3)[nH]c2c1	H69AR inhibit 33
Cc1cccc(-n2c(SCC(=O)N3CC(=O)Nc4ccccc43)nc3ccccc3c2=O)c1C	none (no result: Fibroblast inh, HUVEC prolif 384, H69AR inhibit)
CC(C)(CNC(=O)c1ccc([N+](=O)[O-])c(Cl)c1)CNC(=O)c1ccc([N+](=O)[O-])c(Cl)c1	HCT116 bCat-KO 2.0, HCT116 PTEN-null 2.1 (no result: Fibroblast inh, HUVEC prolif 384, H69AR inhibit)
O=C(Cc1c(F)cccc1Cl)NCC1CCCO1 (stereo not drawn)	none
COc1ccc(C(=O)N2c3ccccc3C=CC2C#N)cc1 (stereo not drawn)	none (no result: Fibroblast inh, HUVEC prolif 384, H69AR inhibit)
C/C(CCC12CC3CC(CC(C3)C1)C2)=N\NC(N)=S	H69AR inhibit 13
CCCOc1cccc(C(=O)N(Cc2cccs2)C2CCS(=O)(=O)C2)c1 (stereo not drawn)	none
O=C(c1ccc(Cl)s1)N1CCN(c2nc3ccccc3s2)CC1	none
COc1ccc(C2c3c(-c4cc(Cl)c(C)cc4O)n[nH]c3C(=O)N2Cc2cccnc2)cc1OC (stereo not drawn)	none
CCNC(=S)N(Cc1cccs1)Cc1cc2cc(OCC)ccc2[nH]c1=O	none (no result: Fibroblast inh, HUVEC prolif 384, H69AR inhibit)
CCOc1cc(-c2c(C#N)c(N)nc3c2CCCC3C)ccc1O (stereo not drawn)	H69AR inhibit 31
O=C(Nc1ccc2snnc2c1)Nc1cccc2ccccc12	H69AR inhibit 9.3
Cc1ccn2c(C(=O)N/N=C/c3ccc(CNC(=O)C(=O)Nc4ccc(C)c(C)c4)o3)c(C)nc2c1	none (no result: Fibroblast inh, HUVEC prolif 384, H69AR inhibit)
Cc1c(N2C(=O)C(=O)/C(=C(/O)c3ccc(Cl)cc3)C2c2ccccc2)c(=O)n(-c2ccccc2)n1C (stereo not drawn)	none (no result: Fibroblast inh, HUVEC prolif 384, H69AR inhibit)
COCCCNC(=O)c1c(NC(=O)C2COc3ccccc3O2)sc2c1CCCC2 (stereo not drawn)	H69AR inhibit 35
CCOC(=O)C1=C(O)/C(=C/c2ccc(C)o2)SC1=NC(=O)c1ccccc1C	H69AR inhibit 17 (no result: HCT116 bCat-KO, HCT116 PTEN-null)
COc1cc2c(cc1OC)C(C1C(=O)CCCC1=O)N(C(=O)CCl)CC2 (stereo not drawn)	none (no result: Fibroblast inh, HUVEC prolif 384, H69AR inhibit)
COc1ccc(CNS(=O)(=O)c2cccc(S(=O)(=O)N3CCOCC3)c2)cc1	none
N#Cc1c(NCCN)nc(-c2ccco2)c2c1CCCC2	Fibroblast inh 41, H69AR inhibit 7.1
COc1cccc(-c2nnc3n2N=C(C(C)(C)C)CS3)c1	HCT116 bCat-KO 5.5
COCCOC(=O)c1[nH]c2c(c1C)C(=O)CC(c1ccccc1)C2 (stereo not drawn)	H69AR inhibit 39
Cc1cc(C)n(-c2nnc(C)n2/N=C/c2cc(Br)ccc2OCc2ccccc2)n1	H69AR inhibit 26
CC1(C)Cc2c(c(N3CCOCC3)nc3snc(NC(=O)c4ccccc4)c23)CO1	H69AR inhibit 37
COc1ccc(C(C(=O)NC2CCCCC2)N(C(=O)CCl)c2ccc(Cl)cc2)cc1 (stereo not drawn)	HCT116 bCat-KO 1.8, HCT116 PTEN-null 1.8 (no result: Fibroblast inh, HUVEC prolif 384, H69AR inhibit)
CCOC(=O)c1sc2nc(CC(=O)OC)nc(NCc3ccco3)c2c1C	none
COc1cc(-c2nc3ccccn3c2NCC2CCCO2)ccc1O (stereo not drawn)	H69AR inhibit 27
O=C(/C=C/c1cccc2ccccc12)c1ccncc1	HCT116 bCat-KO 1.0, HCT116 PTEN-null 0.9 (no result: Fibroblast inh, HUVEC prolif 384, H69AR inhibit)
CCOc1c(Cl)cc(/C=N/NC(N)=S)cc1OC	none (no result: Fibroblast inh, HUVEC prolif 384, H69AR inhibit)
COC(=O)C(NNc1ccccc1C)(NC(=O)c1ccc(F)cc1)C(F)(F)F (stereo not drawn)	none (no result: Fibroblast inh, HUVEC prolif 384, H69AR inhibit)
COc1ccc([N+](=O)[O-])cc1COc1cc(C)cc2oc(=O)cc(-c3ccccc3)c12	none (no result: Fibroblast inh, HUVEC prolif 384, H69AR inhibit)
O=C(COc1ccccc1C(=O)c1cnn(-c2ccccc2)c1)Nc1ccccc1	none (no result: Fibroblast inh, HUVEC prolif 384, H69AR inhibit)
CC(NC(=O)/C=C/c1cnc2ccccc2n1)C12CC3CC(CC(C3)C1)C2 (stereo not drawn)	none (no result: Fibroblast inh, HUVEC prolif 384, H69AR inhibit)
COc1ccc2oc(C(=O)c3ccccc3)c(NC(=O)CN3CCN(C)CC3)c2c1	HCT116 bCat-KO 1.4, HCT116 PTEN-null 1.6, H69AR inhibit 0.7
Cc1cc(C)c2nc(C(F)(F)F)c(C#N)c(N)c2c1	H69AR inhibit 40
Cc1cccc(NC(=O)C2CCCN2S(=O)(=O)c2cccc3cccnc23)c1 (stereo not drawn)	none
Cc1nn(-c2ccccc2)c2c1C(c1ccc(O)c(O)c1)N1C(=N2)C(Nc2ccccc2)=Nc2ccccc21 (stereo not drawn)	HCT116 bCat-KO 1.1, HCT116 PTEN-null 1.2, Fibroblast inh 39, HUVEC prolif 384 13, H69AR inhibit 21
C1=C(c2ccc(-c3ccccc3)cc2)Nc2ncnn2C1c1ccco1 (stereo not drawn)	H69AR inhibit 18
Cc1cccc(C(=O)Nc2sc(C)c(-c3ccccc3)c2C#N)c1	none (no result: Fibroblast inh, HUVEC prolif 384, H69AR inhibit)
CCOC(=O)Cn1c(=O)c2c(nc(N3CCCCC3)n2Cc2ccccc2)n(C)c1=O	H69AR inhibit 24
Cc1ccc2nc(NC3=NCN(Cc4ccc5c(c4)OCO5)CN3)nc(C)c2c1	Fibroblast inh 42, H69AR inhibit 28 (no result: HCT116 bCat-KO, HCT116 PTEN-null)
CCCn1c(N)c(C(=O)CSc2nc3ccccc3n2CCC#N)c(=O)n(C)c1=O	none
Cc1cccc(NCc2ccccc2O)n1	none
O=C(NCCc1cccc(Cl)c1)c1ccc(Cl)c([N+](=O)[O-])c1	none (no result: Fibroblast inh, HUVEC prolif 384, H69AR inhibit)
CC(C)(C)c1ccc(C(=O)NCC(=O)OCc2ccc([N+](=O)[O-])cc2)cc1	none (no result: Fibroblast inh, HUVEC prolif 384, H69AR inhibit)
CCOc1ncccc1C(=O)OCc1ccc(C(=O)OC)cc1	none (no result: Fibroblast inh, HUVEC prolif 384, H69AR inhibit)
O=C(NC(NC(=S)Nc1ccccc1Cl)C(Cl)(Cl)Cl)c1cccc(Cl)c1 (stereo not drawn)	HCT116 bCat-KO 5.6, HCT116 PTEN-null 2.7 (no result: Fibroblast inh, HUVEC prolif 384, H69AR inhibit)
Cc1cccn2c(=O)c3cc(C(=O)NCc4ccco4)c(=N)n(CCc4ccccc4)c3nc12	H69AR inhibit 31 (no result: HCT116 bCat-KO, HCT116 PTEN-null)
O=c1c2ccccc2[nH]c(=S)n1-c1cccc(S(=O)(=O)N2CCCC2)c1	none (no result: Fibroblast inh, HUVEC prolif 384, H69AR inhibit)
CCOc1cccc(-c2nnc3n2N=C(c2cc(OC)ccc2OC)CS3)c1	H69AR inhibit 21
O=S1(=O)C=C(Sc2nc3cc(Cl)ccc3o2)c2ccccc21	HCT116 bCat-KO 1.6, HCT116 PTEN-null 1.6 (no result: Fibroblast inh, HUVEC prolif 384, H69AR inhibit)
C=CCn1c(SCC(N)=O)nnc1-c1ccccc1O	none
